We go through two molecules from PMC9043999 (Cell Reports Medicine, 2022).

Test [1] deals with insulin-deficient diabetes induced by a single high dose of streptozotocin in male and female mice. The conditions noted are these: single high dose of STZ; cited from earlier work.
Test [2] deals with human islets. Kind of test: RPPA protein expression with gene ontology enrichment. Type of test: cell-based. The conditions noted are these: for GO pathways with downregulated proteins / GO pathways with upregulated proteins: adjusted p value < 0.01. A digest of the protocol:
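Islets from 3 male human donors, cultured overnight at 37°C in phenol-red-free RPMI (11 mM glucose, 10% charcoal-stripped FBS). […] Lysates serially diluted twofold (5 dilutions), arrayed on nitrocellulose, probed with 485 antibodies via tyramide amplification and DAB; expression normalized.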

The test system of a further test is ERE-GFP MIN6 cells. Kind of test: ERE-GFP reporter activation, flow cytometry. It counts as cell-based, mouse. A digest of the protocol: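 MIN6 cells were stably transduced with a lentiviral 4×ERE-driven GFP reporter and selected with puromycin (2 μg/mL). They were kept in phenol-free DMEM with 10% charcoal-stripped FBS for 7 days before and during assays. Test compounds were given overnight at 10−8 M, or in time courses at 10 nM (1 min) or 100 nM (1, 15, 60, 120 min). Percent GFP-positive cells were scored by flow cytometry, gated on vehicle-treated cells.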

For test [3], the system named is MLD-STZ-induced diabetes in male C57BL6 mice. The test is described as follows: MLD-STZ-induced diabetes, wild-type mice. It counts as in vivo, mouse.
For test [4], the system named is human islets. The test is described as follows: RPPA phosphoproteins with Ingenuity Pathway Analysis. It counts as cell-based. To be noted: for annotations predicting pathway activation (Z score > 2) / pathways predicting inhibition (Z score < −2): 10^−8 M, 5 min, N = 3 male donors; for most represented biological function: 5 min stimulation (Fig S5). A digest of the protocol:
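Islets came from three male human donors and were cultured overnight at 37°C in phenol-red-free RPMI (11 mM glucose, 10% charcoal-stripped FBS). They were treated with test compounds at 10−8 M for 5 min, 30 min or 18 h, against untreated islets. Lysates were twofold serially diluted (5 dilutions), arrayed on slides and probed with 485 antibodies using tyramide amplification and DAB detection. Pathway changes were analysed with IPA Downstream Effects Analysis.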

The test system of a further test is GLP-1R. To be noted: target β cells; cited from earlier work.

Turning to `C[C@]12CC[C@@H]3c4ccc(O)cc4CC[C@H]3[C@@H]1CC[C@@H]2O` [E2, 17β-Estradiol], the “prevention of insulin-deficient diabetes” value in test [1] is “prevents insulin-deficient diabetes”. In addition, in the test with human islets [2] (5 and 30 min), the protein expression entry was “heightened protein expression at 5 and 30 min”. Besides, in the test on human islets [2] (18 h), the “GO pathways with downregulated proteins” value is “downregulated multiple proteins enriched in pathways involved in apoptosis and inflammation, protein phosphorylation, transcription, and Akt/PI3-kinase”; the “GO pathways with upregulated proteins” value is “upregulated few proteins enriched in pathways involved in proliferation and response to estrogen”. In the test on human islets [2] (18 h, compared to GLP-1- and GLP1-E2-treated islets), the protein expression entry is on record as “decreased protein expression level at 18 h”. Also, in the test with ERE-GFP MIN6 cells (24 h exposure (text; overnight in legend), 10^−8 M (Fig 2D, 2E)), the “increase in percentage of ERE-activated MIN6 cells” value is listed as 4.7 fold. In addition, the “ERE activation with ER antagonist fulvestrant” value with ERE-GFP MIN6 cells (E2 after pretreatment with fulvestrant) is reported as “reversed by pretreatment with the ER antagonist fulvestrant”. Further, in the test on ERE-GFP MIN6 cells (E2 alone 1 min, 10 nM (Fig 2F, 2G)), the “increase in percentage of ERE-activated MIN6 cells” value came to 6.1 fold. Also, the “time to reach the nucleus and activate EREs” value with ERE-GFP MIN6 cells (MIN6 cells) is given as no more than 1 min. The “index of β cell function (insulin/glucose)” value in test [3] (male C57BL6 mice, 120 μg/kg/day, day 13, vs other treatments) is given as “maintenance of the index of β cell function”. Also, the hyperglycemia result in test [3] (male C57BL6 mice, 120 μg/kg/day, vs other treatments, n = 10) is reported as “decrease in hyperglycemia”. The “level of phosphoproteins and related total proteins” value in the test on human islets [4] (5 and 30 min, vs GLP-1 or GLP1-E2) is “heightened level of phosphoproteins and related total proteins at 5 and 30 min”. Moreover, in the test with human islets [4], the “annotations predicting pathway activation (Z score > 2)” value is “related to cell viability and survival”; the “pathways predicting inhibition (Z score < −2)” value was “related to cell death, apoptosis, or necrosis”; the “most represented biological function” value was “Cell Death & Survival”. Also, the level of phosphoproteins result in the test on human islets [4] (18 h, vs GLP-1 or GLP1-E2) is recorded as “decreased in phosphoproteins at 18 h”.
With glucagon-like peptide-1 [GLP-1], in the test on human islets [2] (18 h), the “GO pathways with downregulated proteins” value was “downregulated multiple proteins enriched in pathways involved in apoptosis, cytokine and oxidative stress-related inflammation, protein phosphorylation, Akt/PI3-kinase, and cell cycle”; the “GO pathways with upregulated proteins” value was “upregulated few proteins enriched in pathways involved in response to cytokines and glycolysis”. Besides, the “clathrin-mediated endocytosis of GLP-1R” value in the test on GLP-1R is recorded as “promotes ligand-activated, clathrin-mediated endocytosis of GLP-1R”. Besides, the “antidiabetic efficacy at dose ten times lower” value in test [3] (mice, dose ten times lower (12 μg/kg)) is “not efficient in mice”. In the test on human islets [4], the “annotations predicting pathway activation (Z score > 2)” value was “related to cell viability and survival”; the “pathways predicting inhibition (Z score < −2)” value is given as “related to cell death, apoptosis, or necrosis”; the “most represented biological function” value was “Cell Death & Survival”.
